# Measurements gathered from unrelated publications.
# Each line is one published result; the experiments were not run side by side.
# Cell line: PC-9
# Read-out: cell growth or viability
# Time: 72 h
SMILES,assay,setting,quantity,result
O=C(Nc1ccc(Cl)cc1)Nc1ccc(-c2cn(Cc3ccc(Cl)cc3)nn2)cc1,CCK-8,50 µM,viability,81.3%
COc1ccc(NC(=O)Nc2nc3cc(-c4ccc5ncn(CCN6CCOCC6)c(=O)c5c4)ccc3s2)cc1,MTT,,IC50,> 20 µM
COc1ccc(NC(=O)NCc2cn(Cc3ccc(Cl)cc3)nn2)cc1,CCK-8,20 µM,viability,96.2%
COc1ccc(N(Cc2csc(-c3ccc(C)cc3)n2)C(=O)CCCCCC(=O)NO)cc1,MTT,,IC50,0.46 µM
O=C(Nc1ccc(Cl)cc1)Nc1nc2cc(-c3ccc4ncn(CCN5CCOCC5)c(=O)c4c3)ccc2s1,MTT,,IC50,> 20 µM
O=C(Nc1ccc(Cl)cc1)Nc1cccc(-c2cn(Cc3ccc(Cl)cc3)nn2)c1,CCK-8,20 µM,viability,95.4%
O=C(Nc1ccc(F)cc1)Nc1nc2cc(-c3ccc4ncn(CC5CC5)c(=O)c4c3)ccc2s1,MTT,,IC50,> 20 µM
COc1ccc(NC(=O)Nc2cccc(-c3cn(Cc4ccc(Cl)cc4)nn3)c2)cc1,CCK-8,50 µM,viability,89.5%
COc1ccc(N(Cc2csc(-c3ccc(Br)cc3)n2)C(=O)CCCCCC(=O)NO)cc1,MTT,,IC50,1.86 µM
O=C(Nc1cccc(-c2cn(Cc3ccc(Br)cc3)nn2)c1)Nc1ccccc1Br,CCK-8,20 µM,viability,128%
COc1ccc(C(=O)Nc2nc3cc(-c4ccc5ncn(Cc6ccccc6)c(=O)c5c4)ccc3s2)cc1,MTT,,IC50,> 20 µM
Cc1ccccc1Cn1cc(-c2cccc(NC(=O)Nc3ccc(F)cc3)c2)nn1,CCK-8,20 µM,viability,88.9%
O=C(NCc1cn(Cc2ccc(Cl)cc2)nn1)Nc1ccccc1Br,CCK-8,50 µM,viability,127%
CCCCn1cnc2ccc(-c3ccc4sc(NC(=O)Nc5ccc(F)cc5)nc4c3)cc2c1=O,MTT,,IC50,6.17 µM
COc1ccc(NC(=O)Nc2ccc(-c3cn(Cc4ccc(Br)cc4)nn3)cc2)cc1,CCK-8,20 µM,viability,93%
O=C(Nc1ccc(Cl)cc1)Nc1ccc(-c2cn(Cc3ccc(Br)cc3)nn2)cc1,CCK-8,20 µM,viability,71.5%
COc1ccc(NC(=O)Nc2ccc(-c3cn(Cc4ccc(C)cc4)nn3)cc2)cc1,CCK-8,20 µM,viability,87.1%
CCCn1cnc2ccc(-c3ccc4sc(NC(=O)Nc5ccc(F)cc5)nc4c3)cc2c1=O,MTT,,IC50,1.51 µM
COc1ccc(NC(=O)Nc2ccc(-c3cn(Cc4ccc(Cl)cc4)nn3)cc2)cc1,CCK-8,20 µM,viability,91%
O=C(Nc1cccc(-c2cn(Cc3ccc(Cl)cc3)nn2)c1)Nc1ccccc1Br,CCK-8,50 µM,viability,107%
